# Assay outcomes (PubChem BioAssay)
# The list is not random: actives were taken first. Their share in the collection is about 9.8%.
# L major viab: Leishmania major promastigote growth inhibition, primary screen; AID 1063, 2008; Leishmania major promastigotes, resazurin fluorescence viability; inhibition, % at 10 µM; hit rate 9% among 200,000; in the data active = inhibition above about 50%;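 also: promastigotes grown with compound for 44 hours at 28 °C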
# PMI act satM6P: human PMI activators, high substrate, primary screen, biochemical, fluorescence intensity, near-saturating mannose 6-phosphate | hit rate 0.34% among 190,000 | activation factor at 20 µM | coupled PMI enzyme assay, resazurin fluorescence, 20 min; active compounds read high; 1 = untreated enzyme, 0 = substrate-free blank | Mannose-6-phosphate isomerase (Homo sapiens), P34949;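 active = activation factor of 2 or more at 20 µM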
#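 test system = human PMI in coupled enzyme assay | medium = HEPES-buffered pH 7.4 with magnesium and detergent | also added = 1.0 mM mannose-6-phosphate substrate with 0.22 mM NADP+ | compound = 20 µM single dose | times = 20 min incubation at room temperature | measured by = resorufin fluorescence (Ex 544/Em 590 nm) from resazurin via diaphorase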
# PMI activator: activators of human PMI, primary screen, biochemical, fluorescence intensity, near-Km mannose 6-phosphate | Mannose-6-phosphate isomerase (Homo sapiens), P34949 | purified human PMI, coupled resazurin fluorescence, 20 min; active compounds read high; 1 = vehicle control, 0 substrate-free wells | activation factor at 20 µM | hit rate 0.005% among 190,000 | AID 1214, 2008;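 active = activation factor of 2 or more at 20 µM, relative to plate controls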
# Calpain2 inh: inhibitors of pig calpain II, primary screen, biochemical, fluorogenic peptide substrate, 1536-well. AID 1236, 2008. inhibition, % at 16 µM. hit rate 0.37% among 220,000. purified calpain II, 30 min;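 active = inhibition above about 50%, limit read from the data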
# Rad51 HR inh: human RAD51 strand exchange inhibitors, primary screen, biochemical, fluorescence. DNA repair protein RAD51 homolog 1 (Homo sapiens), Q06609. hRad51 DNA strand exchange, fluorescence dequenching. inhibition, % at 10 µM. hit rate 0.085% among 200,000. AID 1385, 2008;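 active = inhibition above 40% at the single screening dose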;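 also: 0% = DMSO control wells and 100% = blanks with heterologous ssDNA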
#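 System: hRad51 filaments on single-stranded DNA; reagent: Fluorescein- and BHQ1-tagged 47-mer duplex; compound dosing: one concentration, 10 µM final; timing: filaments 15 min 37 °C, then compound 30 min; measured by: fluorescein emission 520 nm, excitation 485 nm; benchmarks: per-plate controls and blanks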
# WT yeast gro inh: growth inhibition of WT strain, primary screen, mitochondrial fusion inhibitor project, WT and mutant strains, chemical genetic; mitochondrial fusion phenotypic screen; inhibition, % at 10 µM; hit rate 2.1% among 190,000; in the data active = inhibition above about 58%; tested in S. cerevisiae
# An asterisk follows results filed as active; · = not tested or not shown.
SMILES,L major viab,PMI act satM6P,PMI activator,Calpain2 inh,Rad51 HR inh,WT yeast gro inh
CN(C(=O)c1ccc(COc2ccccc2Br)o1)c1ccccc1,19.1,0.9,0.9,5.8,36.2,67.0*
CCOC(=O)C(=NCC1CCCO1)NNc1ccccc1Cl (stereo not drawn),·,·,·,0.2,43.9*,·
COc1ccc(C(=O)NC(=S)Nc2ccccc2N2CCCCC2)cc1[N+](=O)[O-],98.6*,0.9,0.7,6.0,-2.4,35.6
CN(C)Cc1ccccc1Sc1cccc2ccccc12,97.2*,0.7,1.1,7.1,10.4,23.8
N#Cc1cccc(C(c2nnnn2C2CCCC2)N2CCCCCC2)c1 (stereo not drawn),17.8,1.1,1.1,26.4,4.1,-6.8
O=C(CCCN1C(=O)c2ccccc2C1=O)NCCCn1ccnc1,-5.0,0.9,0.9,7.4,7.0,0.0
C=CCn1c(=O)c2ccc(C(=O)NCc3ccccc3)cc2n(Cc2ccccc2Cl)c1=O,56.0*,1.1,1.1,10.8,5.2,6.8
